In ChEMBL document CHEMBL1133148 (Bioorg Med Chem Lett, 2000):

Experiments:
Mu-type opioid receptor [1] = biological target: T1, Mu-type opioid receptor (Rattus norvegicus, UniProt P33535); assay: Concentration required for inhibition of [3H]DAMGO binding to Opioid receptor mu 1 in rat brain membranes; assay type: cell membranes
Procedure, shortened: (§1)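 Rat brain minus cerebellum, homogenised in 0.32 M sucrose and spun. The membrane pellet was preincubated 1 h at room temperature in Tris pH 7.5/NaCl to strip endogenous opioids. Filtration, scintillation counting.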

Mu-type opioid receptor [2] = biological target: T1, Mu-type opioid receptor; assay: Binding affinity towards Opioid receptor mu 1; procedure, shortened: as §1

T1 sequence (P33535 whole entry): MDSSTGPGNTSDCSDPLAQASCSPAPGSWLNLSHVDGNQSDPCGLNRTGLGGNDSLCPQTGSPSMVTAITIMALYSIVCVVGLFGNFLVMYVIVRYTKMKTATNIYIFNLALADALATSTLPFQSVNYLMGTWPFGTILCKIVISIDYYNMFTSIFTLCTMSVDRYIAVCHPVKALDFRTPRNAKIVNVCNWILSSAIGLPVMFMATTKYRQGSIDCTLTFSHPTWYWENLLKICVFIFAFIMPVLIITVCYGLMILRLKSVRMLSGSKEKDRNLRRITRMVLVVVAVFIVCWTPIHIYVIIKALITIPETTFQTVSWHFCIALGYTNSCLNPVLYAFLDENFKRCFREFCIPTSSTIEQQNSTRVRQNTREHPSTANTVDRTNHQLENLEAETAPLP

SMILES	IC50 (Mu-type opioid receptor [1]) [µM]	Ki (Mu-type opioid receptor [2]) [µM]
NC(=O)[C@H](Cc1ccccc1)NC(=O)[C@H](Cc1c[nH]c2ccccc12)NC(=O)C[C@H]1CCCN1C(=O)[C@@H](N)Cc1ccc(O)cc1	0.0018	0.00033
NC(=O)[C@H](Cc1ccccc1)NC(=O)[C@H](Cc1c[nH]c2ccccc12)NC(=O)[C@@H]1CCCN1C(=O)CC(N)c1ccc(O)cc1 (stereo partly drawn)		> 1
NC(=O)[C@H](Cc1ccccc1)NC(=O)[C@H](Cc1c[nH]c2ccccc12)NC(=O)C[C@@H]1CCCN1C(=O)[C@@H](N)Cc1ccc(O)cc1	0.072	0.0104
NC(=O)CC(NC(=O)[C@H](Cc1c[nH]c2ccccc12)NC(=O)[C@@H]1CCCN1C(=O)[C@@H](N)Cc1ccc(O)cc1)c1ccccc1 (stereo partly drawn)	0.68	0.908
NC(=O)[C@H](Cc1ccccc1)NC(=O)CC(NC(=O)[C@@H]1CCCN1C(=O)C(N)Cc1ccc(O)cc1)c1c[nH]c2ccccc12 (single isomer, unassigned)		> 1
